The results in this text go back to publication PMC4604364 (Antimicrobial Agents and Chemotherapy, 2015).

Converted amounts (≈) assume the structure as drawn.

Series [1] in a line: Pharmacokinetics in nonhuman primates. Type of series: in vivo, Cynomolgus monkeys. Conditions: for AUC / Cmax / Tmax / half-life / bioavailability: cynomolgus monkey, plasma. Put shortly: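 Cynomolgus monkeys were dosed intravenously (infusion ending at 0.25 h) or orally. Plasma was sampled predose and at 0.25, 0.5, 1, 3, 5, 7, 16 and 24 h. Protein was precipitated with acetonitrile containing 0.1% formic acid, then centrifuged. The supernatant was dried, reconstituted in methanol-water (1:1) and quantified by LC-MS/MS. PK parameters came from noncompartmental analysis.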

Series [2] has as its system E. faecalis JH2-2(pAM211) (ribosome protection, Tet M). As to the kind of experiment: Microdilution MIC, E. faecalis Tet M. Type of series: cell-based. The following applies: Enterococcus faecalis, read-out: MIC, E. faecalis Tet M. (Broth dilution looks for growth in wells or tubes with falling amounts of substance.)
Series [3] relates to S. pneumoniae 157E (wild type, tetracycline susceptible). As to the kind of experiment: Microdilution MIC, S. pneumoniae wild type. Type of series: cell-based. Conditions: Streptococcus pneumoniae, read-out: MIC, S. pneumoniae wild type.
Series [4] deals with S. aureus RN4250 (tetracycline efflux, Tet K). Briefly: Microdilution MIC, S. aureus Tet K. Format: cell-based. Conditions: Staphylococcus aureus, read-out: MIC, S. aureus Tet K.
The subject of series [5] is E. faecalis JH2-2(pMV158) (tetracycline efflux, Tet L). Briefly: Microdilution MIC, E. faecalis Tet L. Type of series: cell-based. Conditions: Enterococcus faecalis, read-out: MIC, E. faecalis Tet L.
In series [6] the test system is S. aureus RN450 (wild type, tetracycline susceptible). As to the kind of experiment: Microdilution MIC, S. aureus wild type. Format: cell-based. The following applies: Staphylococcus aureus, read-out: MIC, S. aureus wild type.
Series [7] relates to S. aureus MRSA 5 (MRSA, ribosome protection, Tet M). As to the kind of experiment: Microdilution MIC, S. aureus Tet M. Format: cell-based. The following applies: Staphylococcus aureus, read-out: MIC, S. aureus Tet M.
Series [8] has as its system S. aureus MRSA 5 (Tet M). As to the kind of experiment: S. aureus MRSA 5 thigh wound infection model in mice. Type of series: in vivo. The following applies: 24 h after single subcutaneous injection of 20 mg/kg.
Series [9] concerns S. aureus MRSA 5 (Tet M). Briefly: Serum MIC, S. aureus MRSA 5. Format: cell-based. Conditions: Staphylococcus aureus, read-out: S. aureus MRSA 5 (Tet M) serum MIC, None.
For series [10], the system named is S. pneumoniae ATCC 700905 (ribosome protection, Tet M). Briefly: Microdilution MIC, S. pneumoniae Tet M. Type of series: cell-based. The following applies: Streptococcus pneumoniae, ATCC700905, read-out: MIC, S. pneumoniae Tet M.
In series [11] the test system is E. faecalis JH2-2 (wild type, tetracycline susceptible). Briefly: Microdilution MIC, E. faecalis wild type. Type of series: cell-based. Conditions: Enterococcus faecalis, read-out: MIC, E. faecalis wild type.
For series [12], the system named is E. faecium 494 (Tet M plus Tet L). Briefly: Microdilution MIC, E. faecium Tet M + L. Format: cell-based. The following applies: Enterococcus faecium, read-out: MIC, E. faecium Tet M + L.
Series [13] deals with Gram-positive screening panel organisms (S. aureus, Enterococcus spp., S. pneumoniae). Briefly: MIC ranges over the Gram-positive screening panel. Format: cell-based. Conditions: read-out: MIC range against resistant organisms.

The term AUC denotes the area under the concentration-time curve, a measure of exposure. Low readings indicate less exposure, high ones more exposure. As a reminder, the Cmax is the peak of the concentration-time curve. As a reminder, the Tmax is the time from dosing to the highest level. The term half-life denotes how long it takes for the measured level to halve. Low values mean rapid decline, high ones slow decline. One may read the bioavailability as dose-corrected exposure relative to a reference, in per cent. By MIC is commonly meant the least concentration at which growth counts as inhibited. Take `CN(C)c1ccc(O)c2c1C[C@H]1C[C@H]3[C@H](N(C)C)C(O)=C(C(N)=O)C(=O)[C@@]3(O)C(O)=C1C2=O` [Minocycline, minocycline]: the AUC in series [1] (iv, 5 mg/kg) was 27600 ng·h/mL; in [1] (po, 5 mg/kg) it was 22100 ng·h/mL. In addition, the Cmax is 14800 ng/mL in series [1] (iv, 5 mg/kg) and 2200 ng/mL in [1] (po, 5 mg/kg). Besides, the Tmax in series [1] (iv, 5 mg/kg) amounted to 0.1 h; in [1] (po, 5 mg/kg), 3 h. For the same compound, the half-life in [1] (iv, 5 mg/kg) is 10.4 h; in series [1] (po, 5 mg/kg), 7 h. Besides, the bioavailability in [1] (po, 5 mg/kg) turned out to be 80%. Besides, the MIC in series [2] is 16 µg/mL (≈ 35 µM); in series [3] it was less than 0.06 µg/mL; in series [4] it was 0.5 µg/mL (≈ 1.09 µM); in [5], 0.5 µg/mL (≈ 1.09 µM); in [6] it was 0.25 µg/mL (≈ 0.546 µM); in [7], 2 µg/mL (≈ 4.37 µM). In addition, the MIC with S. aureus MRSA 5 (Tet M) [9] is 2 µg/mL (≈ 4.37 µM); in [10] it was 8 µg/mL (≈ 17.5 µM); in [11], 0.5 µg/mL (≈ 1.09 µM); in series [12] it was 16 µg/mL. The “reduction of colony count relative to untreated control animals” value with S. aureus MRSA 5 (Tet M) [8] was determined as 0.98 log10.

Consider `CN[C@H](CC(C)C)C(=O)N[C@H]1C(=O)N[C@@H](CC(N)=O)C(=O)N[C@H]2C(=O)N[C@H]3C(=O)N[C@H](C(=O)N[C@H](C(=O)O)c4cc(O)cc(O)c4-c4cc3ccc4O)[C@H](O)c3ccc(c(Cl)c3)Oc3cc2cc(c3O[C@@H]2O[C@H](CO)[C@@H](O)[C@H](O)[C@H]2O[C@H]2C[C@](C)(N)[C@H](O)[C@H](C)O2)Oc2ccc(cc2Cl)[C@H]1O` [Vancomycin], for which the MIC is 1 µg/mL (≈ 0.69 µM) in series [2]; 0.25 µg/mL (≈ 0.173 µM) in series [3]; 0.25 µg/mL (≈ 0.173 µM) in series [4]; 1 µg/mL (≈ 0.69 µM) in series [5]; 0.5 µg/mL (≈ 0.345 µM) in series [6]; 0.5 µg/mL (≈ 0.345 µM) in [7]. In addition, the MIC with S. aureus MRSA 5 (Tet M) [9] was 0.5 µg/mL (≈ 0.345 µM); in series [10] it was 0.25 µg/mL (≈ 0.173 µM); in [11], 1 µg/mL (≈ 0.69 µM); in series [12] it was greater than 64 µg/mL.

With `CN(C)c1cc(CNCC(C)(C)C)c(O)c2c1C[C@H]1C[C@H]3[C@H](N(C)C)C(O)=C(C(N)=O)C(=O)[C@@]3(O)C(O)=C1C2=O` [Compound 27, 9-neopentylaminomethylminocycline], the “tolerability after intravenous infusion” value in series [1] (Cynomolgus monkeys) is listed as “well tolerated”. The AUC in series [1] (iv, 2.6 mg/kg) was determined as 9000 ng·h/mL; in [1] (po, 5 mg/kg), 5300 ng·h/mL. Also, the Cmax was determined as 1880 ng/mL in [1] (iv, 2.6 mg/kg) and 410 ng/mL in series [1] (po, 5 mg/kg). In addition, the Tmax in series [1] (iv, 2.6 mg/kg) worked out at 0.2 h; in [1] (po, 5 mg/kg) it was 2.3 h. Moreover, the half-life in [1] (iv, 2.6 mg/kg) was 14.4 h; in series [1] (po, 5 mg/kg), 11.1 h. The bioavailability in [1] (po, 5 mg/kg) came to 31%. Besides, the “oral plasma exposure relative to tigecycline” value in series [1] (oral administration, monkeys) turned out to be 10 fold. Further, the MIC was 0.5 µg/mL (≈ 0.898 µM) in series [2]; less than 0.06 µg/mL in [3]; 0.06 to 0.5 µg/mL (≈ 0.108 to 0.898 µM) in series [13]; 0.25 µg/mL (≈ 0.449 µM) in [4]; 0.5 µg/mL (≈ 0.898 µM) in series [5]; 0.25 µg/mL (≈ 0.449 µM) in series [6]. Moreover, the MIC in [7] is 0.25 µg/mL (≈ 0.449 µM); with S. aureus MRSA 5 (Tet M) [9], 0.25 µg/mL (≈ 0.449 µM); in series [10], less than 0.06 µg/mL; in series [11] it was 0.25 µg/mL (≈ 0.449 µM); in series [12], 0.5 µg/mL. Further, in the series on S. aureus MRSA 5 (Tet M) [8], the “reduction of colony count relative to untreated control animals” value lay within 2.49 to 3.11 log10.

Consider `CN(C)c1cc(NC(=O)CNC(C)(C)C)c(O)c2c1C[C@H]1C[C@H]3[C@H](N(C)C)C(O)=C(C(N)=O)C(=O)[C@@]3(O)C(O)=C1C2=O` [Tigecycline, tigecycline], for which the AUC came out at 16300 ng·h/mL in series [1] (iv, 5 mg/kg) and 500 ng·h/mL in [1] (po, 5 mg/kg). In addition, the Cmax amounted to 23200 ng/mL in series [1] (iv, 5 mg/kg) and 40 ng/mL in series [1] (po, 5 mg/kg). Moreover, the Tmax is 0.2 h in series [1] (iv, 5 mg/kg) and 4 h in series [1] (po, 5 mg/kg). Moreover, the half-life is 10.9 h in [1] (iv, 5 mg/kg) and 3.4 h in series [1] (po, 5 mg/kg). Also, in series [1] (po, 5 mg/kg), the bioavailability was 3.1%. Further, the MIC in series [2] is 0.5 µg/mL (≈ 0.854 µM); in series [3], less than 0.06 µg/mL; in [4] it was 0.5 µg/mL (≈ 0.854 µM); in series [5] it was 0.5 µg/mL (≈ 0.854 µM); in series [6], 0.25 µg/mL (≈ 0.427 µM); in [7], 0.25 µg/mL (≈ 0.427 µM). Further, the MIC with S. aureus MRSA 5 (Tet M) [9] was 0.25 µg/mL (≈ 0.427 µM); in series [10], less than 0.06 µg/mL; in series [11] it was 0.5 µg/mL (≈ 0.854 µM); in series [12], 0.5 µg/mL.

Regarding `CN(C)[C@@H]1C(O)=C(C(N)=O)C(=O)[C@@]2(O)C(O)=C3C(=O)c4c(O)cccc4[C@@](C)(O)[C@H]3C[C@@H]12` [Tetracycline, tetracycline], the MIC in [2] was greater than 64 µg/mL; in series [3] it was less than 0.06 µg/mL; in series [4], greater than 64 µg/mL; in [5], 64 µg/mL (≈ 144 µM); in series [6], less than 0.06 µg/mL; in [7], 32 µg/mL (≈ 72 µM). Also, the MIC in [10] is 32 µg/mL (≈ 72 µM); in series [11], 0.25 µg/mL (≈ 0.563 µM); in [12], greater than 64 µg/mL.
